What all share (format): nucleic-acid assay
The subject of experiment [1] is Nucleic Acid. The experiment in a line: Binding affinity to FAM-tagged r-(GAAAYAAGAGGAAAGA)-RNA assessed as crosslinking at 10 uM by alkylation method. A digest of the protocol:
(§1)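 Reactive ODN at 10 µM with 1 µM FAM-labeled target DNA or RNA in 100 mM NaCl, 50 mM MES pH 5 plus RNase OUT, mixed at 0 °C and then incubated at 37 °C. Reactions were stopped at set times with formamide/EDTA/bromophenol blue buffer. Products were resolved on 15% denaturing polyacrylamide gel with 7 M urea, and FAM band intensities were quantified to give crosslinking yield.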

Experiment [2] relates to Nucleic Acid. Kind of experiment: Binding affinity to FAM-tagged d-(GAAAYAAGAGGAAAGA)-DNA assessed as crosslinking at 10 uM by alkylation method. A digest of the protocol:
as §1

Experiment [3] has as its system Nucleic Acid. The experiment in a line: Binding affinity to r-(CGCUGGGCGUUAAUCAAAGAGGCGAAC)-RNA assessed as melting temperature at 1.5 uM by UV-visible spectrophotometry. A digest of the protocol: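 Each strand at 1.5 µM: ODN plus complementary 27-mer RNA in 100 mM NaCl, 50 mM MES pH 5. Samples were heated at 85 °C for 10 min and cooled slowly. Melting curves were recorded at 260 nm while warming 20 to 80 °C at 1.0 °C/min to obtain Tm.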

The subject of experiment [4] is Nucleic Acid. Kind of experiment: Binding affinity to FAM-tagged r-(CAAGCGGAGAAAYUAAUUGCGGGUCGC)-RNA assessed as crosslinking at 10 uM by alkylation method. A digest of the protocol: as §1

Calls of active or inactive are those of the source. The rule behind the calls is not given here.

Regarding `CSCCc1nc(N)nc2c1ncn2C[C@H]1C[C@H](OP(=O)(O)OC[C@H]2O[C@@H](n3cc(C)c(=O)[nH]c3=O)C[C@@H]2OP(=O)(O)OC[C@H]2O[C@@H](n3cc(C)c(=O)[nH]c3=O)C[C@@H]2OP(=O)(O)OC[C@H]2O[C@@H](n3ccc(N)nc3=O)[C@H](O)[C@@H]2OP(=O)(O)OC[C@H]2O[C@@H](n3cc(C)c(=O)[nH]c3=O)C[C@@H]2OP(=O)(O)OC[C@H]2O[C@@H](n3ccc(N)nc3=O)[C@H](O)[C@@H]2OP(=O)(O)OC[C@H]2O[C@@H](n3ccc(N)nc3=O)[C@H](O)[C@@H]2OP(=O)(O)OC[C@H]2O[C@@H](n3cc(C)c(=O)[nH]c3=O)C[C@@H]2OP(=O)(O)OC[C@H]2O[C@@H](n3cc(C)c(=O)[nH]c3=O)C[C@@H]2OP(=O)(O)OC[C@H]2O[C@@H](n3cc(C)c(=O)[nH]c3=O)C[C@@H]2OP(=O)(O)OC[C@H]2O[C@@H](n3ccc(N)nc3=O)[C@H](O)[C@@H]2OP(=O)(O)OC[C@H]2O[C@@H](n3cc(C)c(=O)[nH]c3=O)C[C@@H]2OP(=O)(O)O)[C@@H](COP(=O)(O)O[C@H]2C[C@H](n3cc(C)c(=O)[nH]c3=O)O[C@@H]2COP(=O)(O)O[C@H]2C[C@H](n3cc(C)c(=O)[nH]c3=O)O[C@@H]2COP(=O)(O)O[C@H]2C[C@H](n3cc(C)c(=O)[nH]c3=O)O[C@@H]2COP(=O)(O)O[C@H]2[C@@H](O)[C@H](n3ccc(N)nc3=O)O[C@@H]2CO)O1`, the result in the experiment on Nucleic Acid [1] and in the experiment on Nucleic Acid [2] was inactive.

As for `CSCCc1nc(N)nc2c1ncn2[C@H]1C[C@H](OP(=O)(O)OC[C@H]2O[C@@H](n3cnc4c(N)ncnc43)[C@H](O)[C@@H]2OP(=O)(O)OC[C@H]2O[C@@H](n3cc(C)c(=O)[nH]c3=O)C[C@@H]2OP(=O)(O)OC[C@H]2O[C@@H](n3cc(C)c(=O)[nH]c3=O)C[C@@H]2OP(=O)(O)OC[C@H]2O[C@@H](n3cnc4c(N)ncnc43)[C@H](O)[C@@H]2OP(=O)(O)OC[C@H]2O[C@@H](n3cnc4c(N)ncnc43)[C@H](O)[C@@H]2OP(=O)(O)OC[C@H]2O[C@@H](n3ccc(N)nc3=O)[C@H](O)[C@@H]2OP(=O)(O)OC[C@H]2O[C@@H](n3cnc4c(=O)[nH]c(N)nc43)[C@H](O)[C@@H]2OP(=O)(O)OC[C@H]2O[C@@H](n3ccc(N)nc3=O)[C@H](O)[C@@H]2OP(=O)(O)OC[C@H]2O[C@@H](n3ccc(N)nc3=O)[C@H](O)[C@@H]2OP(=O)(O)O)[C@@H](COP(=O)(O)O[C@H]2C[C@H](n3cc(C)c(=O)[nH]c3=O)O[C@@H]2COP(=O)(O)O[C@H]2C[C@H](n3cc(C)c(=O)[nH]c3=O)O[C@@H]2COP(=O)(O)O[C@H]2C[C@H](n3cc(C)c(=O)[nH]c3=O)O[C@@H]2COP(=O)(O)O[C@H]2[C@@H](O)[C@H](n3ccc(N)nc3=O)O[C@@H]2COP(=O)(O)O[C@H]2C[C@H](n3cc(C)c(=O)[nH]c3=O)O[C@@H]2COP(=O)(O)O[C@H]2[C@@H](O)[C@H](n3ccc(N)nc3=O)O[C@@H]2COP(=O)(O)O[C@H]2[C@@H](O)[C@H](n3ccc(N)nc3=O)O[C@@H]2COP(=O)(O)O[C@H]2[C@@H](O)[C@H](n3cnc4c(=O)[nH]c(N)nc43)O[C@@H]2COP(=O)(O)O[C@H]2[C@@H](O)[C@H](n3ccc(N)nc3=O)O[C@@H]2COP(=O)(O)O[C@H]2C[C@H](n3cc(C)c(=O)[nH]c3=O)O[C@@H]2COP(=O)(O)O[C@H]2C[C@H](n3cc(C)c(=O)[nH]c3=O)O[C@@H]2CO)O1`, in the experiment on Nucleic Acid [3], the Tm is 49.4 °C. The outcome in the experiment with Nucleic Acid [4] was Active. `CSCCc1nc(N)nc2c1ncn2CCCC[C@H]1C[C@H](OP(=O)(O)OC[C@H]2O[C@@H](n3cc(C)c(=O)[nH]c3=O)C[C@@H]2OP(=O)(O)OC[C@H]2O[C@@H](n3cc(C)c(=O)[nH]c3=O)C[C@@H]2OP(=O)(O)OC[C@H]2O[C@@H](n3ccc(N)nc3=O)[C@H](O)[C@@H]2OP(=O)(O)OC[C@H]2O[C@@H](n3cc(C)c(=O)[nH]c3=O)C[C@@H]2OP(=O)(O)OC[C@H]2O[C@@H](n3ccc(N)nc3=O)[C@H](O)[C@@H]2OP(=O)(O)OC[C@H]2O[C@@H](n3ccc(N)nc3=O)[C@H](O)[C@@H]2OP(=O)(O)OC[C@H]2O[C@@H](n3cc(C)c(=O)[nH]c3=O)C[C@@H]2OP(=O)(O)OC[C@H]2O[C@@H](n3cc(C)c(=O)[nH]c3=O)C[C@@H]2OP(=O)(O)OC[C@H]2O[C@@H](n3cc(C)c(=O)[nH]c3=O)C[C@@H]2OP(=O)(O)OC[C@H]2O[C@@H](n3ccc(N)nc3=O)[C@H](O)[C@@H]2OP(=O)(O)OC[C@H]2O[C@@H](n3cc(C)c(=O)[nH]c3=O)C[C@@H]2OP(=O)(O)O)[C@@H](COP(=O)(O)O[C@H]2C[C@H](n3cc(C)c(=O)[nH]c3=O)O[C@@H]2COP(=O)(O)O[C@H]2C[C@H](n3cc(C)c(=O)[nH]c3=O)O[C@@H]2COP(=O)(O)O[C@H]2C[C@H](n3cc(C)c(=O)[nH]c3=O)O[C@@H]2COP(=O)(O)O[C@H]2[C@@H](O)[C@H](n3ccc(N)nc3=O)O[C@@H]2CO)O1`: the outcome in the experiment with Nucleic Acid [1] and in the experiment with Nucleic Acid [2] was inactive. As to `CSCCc1nc(N)nc2c1ncn2[C@H]1C[C@H](OP(=O)(O)OC[C@H]2O[C@@H](n3cc(C)c(=O)[nH]c3=O)C[C@@H]2OP(=O)(O)OC[C@H]2O[C@@H](n3cc(C)c(=O)[nH]c3=O)C[C@@H]2OP(=O)(O)OC[C@H]2O[C@@H](n3ccc(N)nc3=O)[C@H](O)[C@@H]2OP(=O)(O)OC[C@H]2O[C@@H](n3cc(C)c(=O)[nH]c3=O)C[C@@H]2OP(=O)(O)OC[C@H]2O[C@@H](n3ccc(N)nc3=O)[C@H](O)[C@@H]2OP(=O)(O)OC[C@H]2O[C@@H](n3ccc(N)nc3=O)[C@H](O)[C@@H]2OP(=O)(O)OC[C@H]2O[C@@H](n3cc(C)c(=O)[nH]c3=O)C[C@@H]2OP(=O)(O)OC[C@H]2O[C@@H](n3cc(C)c(=O)[nH]c3=O)C[C@@H]2OP(=O)(O)OC[C@H]2O[C@@H](n3cc(C)c(=O)[nH]c3=O)C[C@@H]2OP(=O)(O)OC[C@H]2O[C@@H](n3ccc(N)nc3=O)[C@H](O)[C@@H]2OP(=O)(O)OC[C@H]2O[C@@H](n3cc(C)c(=O)[nH]c3=O)C[C@@H]2OP(=O)(O)O)[C@@H](COP(=O)(O)O[C@H]2C[C@H](n3cc(C)c(=O)[nH]c3=O)O[C@@H]2COP(=O)(O)O[C@H]2C[C@H](n3cc(C)c(=O)[nH]c3=O)O[C@@H]2COP(=O)(O)O[C@H]2C[C@H](n3cc(C)c(=O)[nH]c3=O)O[C@@H]2COP(=O)(O)O[C@H]2[C@@H](O)[C@H](n3ccc(N)nc3=O)O[C@@H]2CO)O1`, the outcome with Nucleic Acid [1] and in the experiment on Nucleic Acid [2] was inactive. In the case of `Cc1cn([C@H]2C[C@H](OP(=O)(O)OC[C@H]3O[C@@H](n4cc(C)c(=O)[nH]c4=O)C[C@@H]3OP(=O)(O)OC[C@H]3O[C@@H](n4ccc(N)nc4=O)[C@H](O)[C@@H]3OP(=O)(O)OC[C@H]3O[C@@H](n4cnc5c(=O)[nH]c(N)nc54)[C@H](O)[C@@H]3OP(=O)(O)OC[C@H]3O[C@@H](n4ccc(N)nc4=O)[C@H](O)[C@@H]3OP(=O)(O)OC[C@H]3O[C@@H](n4ccc(N)nc4=O)[C@H](O)[C@@H]3OP(=O)(O)OC[C@H]3O[C@@H](n4cc(C)c(=O)[nH]c4=O)C[C@@H]3OP(=O)(O)OC[C@H]3O[C@@H](n4ccc(N)nc4=O)[C@H](O)[C@@H]3OP(=O)(O)OC[C@H]3O[C@@H](n4cc(C)c(=O)[nH]c4=O)C[C@@H]3OP(=O)(O)OC[C@H]3O[C@@H](n4cc(C)c(=O)[nH]c4=O)C[C@@H]3OP(=O)(O)OC[C@H]3O[C@@H](n4cc(C)c(=O)[nH]c4=O)C[C@@H]3OP(=O)(O)OC[C@H]3O[C@@H](n4cnc5c(=O)[nH]c(N)nc54)[C@H](O)[C@@H]3OP(=O)(O)OC[C@H]3O[C@@H](n4cnc5c(N)ncnc54)[C@H](O)[C@@H]3OP(=O)(O)OC[C@H]3O[C@@H](n4cc(C)c(=O)[nH]c4=O)C[C@@H]3OP(=O)(O)OC[C@H]3O[C@@H](n4cc(C)c(=O)[nH]c4=O)C[C@@H]3OP(=O)(O)OC[C@H]3O[C@@H](n4cnc5c(N)ncnc54)[C@H](O)[C@@H]3OP(=O)(O)OC[C@H]3O[C@@H](n4cnc5c(N)ncnc54)[C@H](O)[C@@H]3OP(=O)(O)OC[C@H]3O[C@@H](n4ccc(N)nc4=O)[C@H](O)[C@@H]3OP(=O)(O)OC[C@H]3O[C@@H](n4cnc5c(=O)[nH]c(N)nc54)[C@H](O)[C@@H]3OP(=O)(O)OC[C@H]3O[C@@H](n4ccc(N)nc4=O)[C@H](O)[C@@H]3OP(=O)(O)OC[C@H]3O[C@@H](n4ccc(N)nc4=O)[C@H](O)[C@@H]3OP(=O)(O)O)[C@@H](CO)O2)c(=O)[nH]c1=O`, the Tm in the experiment with Nucleic Acid [3] was determined as 55.8 °C.

Source of the values: ChEMBL document CHEMBL1157100, “The alkyl-connected 2-amino-6-vinylpurine (AVP) crosslinking agent for improved selectivity to the cytosine base in RNA” (Bioorg Med Chem, 2010).
